pIC50: −log10 of the molar value. In brackets after ≈: the same amount, converted by molar mass.

What all share (format): functional
Experiment [1] has as its system Streptococcus pneumoniae. Put plainly: Inhibition on Streptococcus pneumoniae translation by uncoupled translation assay. In short, it runs like this:
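The assay was cell-free and translation-only (uncoupled), using S. pneumoniae material. Dried test compound was mixed with S30 extract, luciferase-encoding mRNA and a complete amino acid mix. The mix was incubated to allow translation, and the reaction was stopped with kanamycin. Luciferin reagent was then added, and read-out was by flash luminescence. Results are given as IC50.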

The subject of experiment [2] is Streptococcus pneumoniae. Put plainly: Antibacterial activity against quinolone-resistant Streptococcus pneumoniae ATCC 7257. The procedure, abridged:
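MIC by broth microdilution following National Committee for Clinical Laboratory Standards methods for dilution susceptibility testing of aerobically growing bacteria, against the quinolone-resistant S. pneumoniae strain 7257.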

The subject of experiment [3] is Streptococcus pneumoniae. Put plainly: Antibacterial activity against quinolone-susceptible Streptococcus pneumoniae ATCC 6303. In short, it runs like this:
(§1)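 MICs were determined by broth microdilution following the National Committee for Clinical Laboratory Standards method for aerobically growing bacteria.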

The test system of a further experiment is Haemophilus influenzae. Put plainly: Antibacterial activity against quinolone-susceptible Haemophilus influenzae 1435. In short, it runs like this:
as §1

The subject of a further experiment is JIYOYE. Kind of experiment: Cytotoxicity against human B cells by Jijoye assay. The conditions noted are these: read-out: LD50 (the source's name).
The subject of experiment [4] is Streptococcus pneumoniae. Kind of experiment: Inhibition on Streptococcus pneumoniae translation by transcription/translation coupled assay.

As to `C=CC[C@@H]1Oc2cc3c(O)c(C(=O)O)cnc3nc2N2CCC[C@@H]12`, the pIC50 (in general, the IC50 on a negative log10 scale, so that one unit is a factor of ten) with Streptococcus pneumoniae [1] is 4.33. Further, the MIC in the experiment with Streptococcus pneumoniae [2] was 8 µg/mL (≈ 24.4 µM); against Streptococcus pneumoniae [3], greater than 64 µg/mL; against Haemophilus influenzae, 64 µg/mL (≈ 196 µM). In the experiment on JIYOYE, the CC50 was greater than 100 µg/mL.

In the experiment on Streptococcus pneumoniae [1], `CC(C)(C)n1cc(C(=O)O)c(=O)c2cc3c(nc21)N1CCC[C@H]1C(=O)N3` showed a pIC50 of less than 3.70. Further, the MIC was greater than 64 µg/mL with Streptococcus pneumoniae [2], greater than 64 µg/mL against Streptococcus pneumoniae [3] and greater than 32 µg/mL in the experiment on Haemophilus influenzae. Moreover, the CC50 in the experiment with JIYOYE is greater than 100 µg/mL.

With `O=C(O)c1cnc2nc3c(cc2c1O)OC[C@@H]1C[C@@H](O)CN31`, the pIC50 in the experiment with Streptococcus pneumoniae [1] is 5.16. Moreover, the MIC was found to be 16 µg/mL (≈ 52.8 µM) in the experiment with Streptococcus pneumoniae [2], 64 µg/mL (≈ 211 µM) in the experiment with Streptococcus pneumoniae [3] and 16 µg/mL (≈ 52.8 µM) in the experiment on Haemophilus influenzae. Further, the CC50 in the experiment with JIYOYE was greater than 100 µg/mL.

`O=C(O)c1cnc2nc3c(cc2c1O)OCCN3` had a pIC50 with Streptococcus pneumoniae [1] of 4.00. Besides, the MIC in the experiment with Streptococcus pneumoniae [2] is greater than 64 µg/mL; against Streptococcus pneumoniae [3], greater than 64 µg/mL; in the experiment with Haemophilus influenzae, 32 µg/mL (≈ 129 µM). The CC50 in the experiment with JIYOYE was greater than 100 µg/mL.

As for `O=C(O)c1cnc2nc3c(cc2c1O)OC[C@@H]1CCN31`, the pIC50 with Streptococcus pneumoniae [1] was 5.12. Further, the MIC against Streptococcus pneumoniae [2] turned out to be 2 µg/mL (≈ 7.32 µM); in the experiment on Streptococcus pneumoniae [3], 16 µg/mL (≈ 58.6 µM); against Haemophilus influenzae it was 8 µg/mL (≈ 29.3 µM). Besides, the CC50 in the experiment with JIYOYE is greater than 100 µg/mL.

Compound `C[C@@H]1Oc2cc3c(O)c(C(=O)O)cnc3nc2N2CCC[C@@H]12` showed a pIC50 in the experiment on Streptococcus pneumoniae [1] of 5.06. For the same compound, the MIC against Streptococcus pneumoniae [2] came to 4 µg/mL (≈ 13.3 µM); in the experiment on Streptococcus pneumoniae [3] it was 8 µg/mL (≈ 26.6 µM); with Haemophilus influenzae it was 32 µg/mL (≈ 106 µM). The CC50 with JIYOYE was greater than 100 µg/mL.

Compound `O=C(O)c1cnc2nc3c(cc2c1O)OCC1CCCCN31` (stereo unspecified) gave a pIC50 in the experiment on Streptococcus pneumoniae [1] of 4.20. The MIC in the experiment on Streptococcus pneumoniae [2] was 16 µg/mL (≈ 53.1 µM); in the experiment with Streptococcus pneumoniae [3], greater than 64 µg/mL; against Haemophilus influenzae it was 8 µg/mL (≈ 26.6 µM). Further, in the experiment on JIYOYE, the CC50 is greater than 100 µg/mL.

In the experiment on Streptococcus pneumoniae [1], `C=CCC12CCCN1c1nc3ncc(C(=O)O)c(O)c3cc1OC2` (stereo unspecified) gave a pIC50 of less than 3.52. Moreover, the MIC against Streptococcus pneumoniae [2], in the experiment with Streptococcus pneumoniae [3] and in the experiment on Haemophilus influenzae was greater than 64 µg/mL throughout. In the experiment on JIYOYE, the CC50 was greater than 100 µg/mL.

In the experiment on Streptococcus pneumoniae [1], `CN1C[C@@H]2CCCN2c2nc3ncc(C(=O)O)c(O)c3cc21` showed a pIC50 of 6.05. In addition, the MIC stood at 2 µg/mL (≈ 6.66 µM) in the experiment on Streptococcus pneumoniae [2], 8 µg/mL (≈ 26.6 µM) against Streptococcus pneumoniae [3] and 8 µg/mL (≈ 26.6 µM) against Haemophilus influenzae. In addition, the CC50 with JIYOYE is greater than 100 µg/mL.

Take `O=C(O)c1cnc2nc3c(cc2c1O)OC[C@@H]1CCCN31`: the pIC50 in the experiment with Streptococcus pneumoniae [1] was 5.28. Besides, the MIC in the experiment with Streptococcus pneumoniae [2] was 1 µg/mL (≈ 3.48 µM); against Streptococcus pneumoniae [3], 4 µg/mL (≈ 13.9 µM); against Haemophilus influenzae, 2 µg/mL (≈ 6.96 µM). For the same compound, in the experiment with JIYOYE, the CC50 was greater than 100 µg/mL.

Compound `CN1CCOc2cc3c(O)c(C(=O)O)cnc3nc21` had a pIC50 with Streptococcus pneumoniae [1] of 4.15. For the same compound, the MIC in the experiment on Streptococcus pneumoniae [2] is 32 µg/mL (≈ 122 µM); against Streptococcus pneumoniae [3], greater than 64 µg/mL; in the experiment with Haemophilus influenzae, 32 µg/mL (≈ 122 µM). Also, in the experiment on JIYOYE, the CC50 was greater than 100 µg/mL.

In the experiment with Streptococcus pneumoniae [1], `O=C(O)c1cnc2cc(N3CCNCC3)c(F)cc2c1O` gave a pIC50 of 3.85. Moreover, the MIC against Streptococcus pneumoniae [2] and with Streptococcus pneumoniae [3] was greater than 64 µg/mL each time.

In turn, `O=C(O)c1cnc2nc3c(cc2c1O)NC(=O)[C@@H]1CCCN31` gave a pIC50 in the experiment on Streptococcus pneumoniae [1] of 4.66. In addition, the MIC with Streptococcus pneumoniae [2], with Streptococcus pneumoniae [3] and with Haemophilus influenzae was greater than 64 µg/mL throughout. Besides, the CC50 in the experiment on JIYOYE is greater than 100 µg/mL.

Consider `CC12CCCN1c1nc3ncc(C(=O)O)c(O)c3cc1OC2` (stereo unspecified), for which the pIC50 in the experiment on Streptococcus pneumoniae [1] was 3.97. Further, the MIC was 32 µg/mL (≈ 106 µM) against Streptococcus pneumoniae [2], greater than 64 µg/mL against Streptococcus pneumoniae [3] and 32 µg/mL (≈ 106 µM) against Haemophilus influenzae. Moreover, in the experiment with JIYOYE, the CC50 was greater than 100 µg/mL.

Regarding `CC(=O)N1C[C@@H]2CCCN2c2nc3ncc(C(=O)O)c(O)c3cc21`, in the experiment with Streptococcus pneumoniae [1], the pIC50 is 5.15. In addition, the MIC came out at 16 µg/mL (≈ 48.7 µM) with Streptococcus pneumoniae [3] and 4 µg/mL (≈ 12.2 µM) with Haemophilus influenzae.

For `O=C(O)c1cn(C2CC2)c2nc3c(cc2c1=O)OC[C@@H]1CCCN31`, in the experiment with Streptococcus pneumoniae [1], the pIC50 was less than 4.00. The MIC is 8 µg/mL (≈ 24.4 µM) in the experiment with Streptococcus pneumoniae [2] and greater than 64 µg/mL against Streptococcus pneumoniae [3].

Turning to `O=C(O)c1cnc2nc(N3CCC[C@@H]3CO)c(F)cc2c1O`, the MIC with Streptococcus pneumoniae [2], against Streptococcus pneumoniae [3] and against Haemophilus influenzae was greater than 64 µg/mL in each case. For the same compound, in the experiment with JIYOYE, the CC50 is greater than 100 µg/mL. Moreover, in the experiment on Streptococcus pneumoniae [4], the pIC50 is 4.12.

With `O=C(O)c1cnc2nc(N3CCCC3)c(F)cc2c1O`, the MIC in the experiment with Streptococcus pneumoniae [2] is 4 µg/mL (≈ 14.4 µM); in the experiment on Streptococcus pneumoniae [3], 16 µg/mL (≈ 57.7 µM); against Haemophilus influenzae it was less than 1 µg/mL. In the experiment with JIYOYE, the CC50 was greater than 100 µg/mL.

In the experiment with Streptococcus pneumoniae [1], `C=CC[C@H]1Oc2cc3c(O)c(C(=O)O)cnc3nc2N2CCC[C@@H]12` had a pIC50 of less than 3.52. Also, the MIC with Streptococcus pneumoniae [2], against Streptococcus pneumoniae [3] and in the experiment on Haemophilus influenzae was greater than 64 µg/mL in each case. For the same compound, the CC50 in the experiment with JIYOYE was greater than 100 µg/mL.

Consider `O=C(O)c1cnc2nc3c(cc2c1O)NC[C@@H]1CCCN31`, for which the pIC50 in the experiment on Streptococcus pneumoniae [1] was 5.00. The MIC turned out to be 8 µg/mL (≈ 27.9 µM) in the experiment with Streptococcus pneumoniae [2], 16 µg/mL (≈ 55.9 µM) against Streptococcus pneumoniae [3] and 8 µg/mL (≈ 27.9 µM) with Haemophilus influenzae. In addition, the CC50 in the experiment with JIYOYE turned out to be 18 µg/mL (≈ 62.9 µM).

The compound `CCN1CCOc2cc3c(O)c(C(=O)O)cnc3nc21` showed a pIC50 with Streptococcus pneumoniae [1] of 4.08. Moreover, the results for the MIC against Streptococcus pneumoniae [2], in the experiment with Streptococcus pneumoniae [3] and in the experiment on Haemophilus influenzae were 32 µg/mL (≈ 116 µM), greater than 64 µg/mL and 64 µg/mL (≈ 233 µM), respectively. Also, the CC50 with JIYOYE was greater than 100 µg/mL.

In the experiment on Streptococcus pneumoniae [1], `O=C(O)c1cnc2nc3c(cc2c1O)N(c1ccccc1)C[C@@H]1CCCN31` gave a pIC50 of 4.19. Further, the MIC against Streptococcus pneumoniae [2], with Streptococcus pneumoniae [3] and against Haemophilus influenzae was greater than 64 µg/mL throughout. In addition, the CC50 with JIYOYE is greater than 100 µg/mL.

For the compound `COc1ccc(Cn2cc(C(=O)O)c(=O)c3cc4c(nc32)N2CCC[C@H]2CO4)c(OC)c1`, the pIC50 in the experiment with Streptococcus pneumoniae [1] is 4.24. The MIC with Streptococcus pneumoniae [2] was 32 µg/mL (≈ 73.2 µM); against Streptococcus pneumoniae [3], greater than 64 µg/mL; with Haemophilus influenzae, greater than 64 µg/mL. Also, the CC50 with JIYOYE is 12 µg/mL (≈ 27.4 µM).

`O=C(O)c1cnc2nc3c(cc2c1O)OC[C@H]1CCCN31` had a pIC50 in the experiment on Streptococcus pneumoniae [1] of 4.98. Also, the MIC came out at 1 µg/mL (≈ 3.48 µM) in the experiment with Streptococcus pneumoniae [2], 8 µg/mL (≈ 27.8 µM) against Streptococcus pneumoniae [3] and 4 µg/mL (≈ 13.9 µM) in the experiment on Haemophilus influenzae. In the experiment with JIYOYE, the CC50 was greater than 100 µg/mL.

The compound `COc1ccc(Cn2cc(C(=O)O)c(=O)c3cc4c(nc32)N2CCC[C@@H]2CO4)c(OC)c1` had a pIC50 with Streptococcus pneumoniae [1] of 3.64. In addition, the MIC against Streptococcus pneumoniae [2] was 16 µg/mL (≈ 36.6 µM); against Streptococcus pneumoniae [3], greater than 64 µg/mL; in the experiment with Haemophilus influenzae, greater than 64 µg/mL. In the experiment on JIYOYE, the CC50 amounted to 6 µg/mL (≈ 13.7 µM).

`N[C@H]1C[C@H]2COc3cc4c(O)c(C(=O)O)cnc4nc3N2C1`: the pIC50 in the experiment on Streptococcus pneumoniae [1] was 5.57. Further, the MIC against Streptococcus pneumoniae [2], with Streptococcus pneumoniae [3] and in the experiment with Haemophilus influenzae was greater than 64 µg/mL in each case. For the same compound, in the experiment on JIYOYE, the CC50 was greater than 100 µg/mL.

As for `C[C@H]1Oc2cc3c(O)c(C(=O)O)cnc3nc2N2CCCC12` (single isomer, unassigned), the pIC50 in the experiment on Streptococcus pneumoniae [1] was 3.90. For the same compound, the MIC in the experiment with Streptococcus pneumoniae [2] is 32 µg/mL (≈ 106 µM); against Streptococcus pneumoniae [3], 64 µg/mL (≈ 212 µM); against Haemophilus influenzae it was 64 µg/mL (≈ 212 µM). Also, the CC50 with JIYOYE is greater than 100 µg/mL.

Turning to `O=C(O)c1cn(C2CC2)c2cc(N3CCNCC3)c(F)cc2c1=O` [CIPROFLOXACIN], in the experiment with Streptococcus pneumoniae [1], the negative-log IC50 (pIC50) is 3.70. For the same compound, the MIC against Streptococcus pneumoniae [2] came out at 16 µg/mL (≈ 48.3 µM); in the experiment with Streptococcus pneumoniae [3] it was 2 µg/mL (≈ 6.04 µM).

These data come from ChEMBL document CHEMBL1146867, “Novel antibacterial class: a series of tetracyclic derivatives” (J Med Chem, 2006).
